Assay results from the EternaBench riboswitch data.

System: MS2 coat protein
Assay: apparent Kd, MS2 coat protein; higher = weaker binding; RNA-MaP array; FMN 200 µM where present
Procedure, shortened: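 The apparent Kd comes from binding curves fitted cluster by cluster, filtered, and summarised as a median. Those curves followed SNAP-549-labelled MS2 coat protein from 0.7 or 1.5 nM, doubling to 3 µM, on Illumina sequencing-chip clusters where stalled E. coli RNA polymerase had transcribed the designs, without and then with constant ligand. The buffer was 100 mM Tris-HCl pH 7.5, 80 mM KCl, 4 mM MgCl2, BSA, DTT, yeast tRNA and Tween-20, and green signal was normalised to red-channel RNA signal and control-cluster median Fmax.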

[1] = designed as: ON switch for flavin mononucleotide, no ligand
[2] = ligand present: flavin mononucleotide, designed as: ON switch for flavin mononucleotide
[3] = designed as: OFF switch for flavin mononucleotide, no ligand
[4] = ligand present: flavin mononucleotide, designed as: OFF switch for flavin mononucleotide

| Sequence | apparent Kd [1] | apparent Kd [2] | apparent Kd [3] | apparent Kd [4] |
| --- | --- | --- | --- | --- |
| GCACUUCGGCAGAAGGGACUAUGGGUAUGGUAGUCAGGAUAUGCAGGGUGGGCGUUUCACAUGAGGAUCACCCAUGUAGGACCA | 15.1 nM | 8.52 nM | – | – |
| AUGCGUGGCUAGGAUAUCGAGGAAUCUAGCCAGCGAGAAGGAGCCACAUGAGGAUCACCCAUGUGGUGAACCUC | – | – | 22.8 nM | 17.6 nM |
| UUUUUGUCAGGAUAUGAGUAGUAGAACAAUAGUACUACUACUCAGAAGGGACAUGAGGAUCACCCAUGUUCCUC | – | – | 15.2 nM | 54.1 nM |
| AAUAAACAUGAGGAUCACCCAUGUCAGGAUAUCCAUUUGUUUUUGUUGGUUUUUUUUUGGAGAAGGGACGCUUA | – | – | 87.3 nM | 63 nM |
| GAGUACAUCGGAGGAUAUCAUGUAAAUACAUGAGGAUCACCCAUGUCGAUGGAGACAUCGGAGAUUGAGAAGGCCGAUGUACCG | 180 nM | 8.63 nM | – | – |
| UUAAAUCAUGUAGGAUAUGCGUGGCGAAGCUAUGCAGAAGGACAUGAGGAUCACCCAUGUUCUGCGGUCUGCGUACAGAUCGCU | – | – | 18.3 nM | 155 nM |
| UGGUACUAGGGAGGAUAUGGGAAGAUACAUGAGGAUCACCCAUGUUUAAGAAUGCCGAGAGGCAACUAGAAGGCCCUAGUACUU | 448 nM | 20.2 nM | – | – |
| UUGGUUACAUGAGGAUCACCCAUGUCUCAGGCCCUAUUUAGCAGAAGGCCAGCUGGGCUACGGAUGGAGGAUAUGCUUAUGGCC | 131 nM | 29.6 nM | – | – |
| CAGUUCUGAGGAUAUCCACCCUCCUACAUGAGGAUCACCCAUGUUUCCCUCUGGGUUUUCGGAGAAGGCAGUUAUC | – | – | 44.7 nM | 79.6 nM |
| AAGGUACGAGGAUAUACAUAGAUACAGAUACAUGUGGAUGUACAUGAGGAUCACCCAUGUAGAAGGCGUAUAUA | – | – | 300 nM | 318 nM |
| CGUCCACAUGAGGAUCACCCAUGUUAGGAUAUAAACGCCGUAGUCCAAGGACGGGCCUUUAGAAGGAGCGCGGG | – | – | 13.9 nM | 25.6 nM |
| UAAAUGUCAGGAUAUUGUUAAUUUAGUUGUUUGUAUUAGUUCGAGAAGGGACAUGAGGAUCACCCAUGUUGUUU | – | – | 28.9 nM | 31.1 nM |
| AAUAUGUUGCAGAAGGUUAUAUUUAUUUAGUACCUCAUGACAUGAGGAUCACCCAUGUUAAUGUUGAAGGAUAUGCAAUAUAUU | – | – | 14.1 nM | 13.6 nM |
| UUAUGUGUCGUAGGAUAUCAUUAGAUUUGUAAUUUAAUUGUAAUUUACAUAUGAGAAGGACGUUUACAUGAGGAUCACCCAUGU | – | – | 15.9 nM | 14.6 nM |
| GUAGCAUACCGAGGAUAUUCAUAUAAUAAGUAAACAUGAGGAUCACCCAUGUAGCGAGAGCCUUGGGAGAAGGCGGAAUGCUAC | 337 nM | 58.1 nM | – | – |
| CGGGAAGUCGUAGGAUAUGGUGAUGUACAUGAGGAUCACCCAUGUCCGUCUUCUCUCACAAGAUGCCAGAAGGGCGACUCCCGG | 641 nM | 317 nM | – | – |
| CGAUAGGACAGAGGAUAUACACAUGAGGAUCACCCAUGUGAUUACAACGCGAAAGCGCCAAACAUGUAGAAGGCUGUCCUAUCG | – | – | 22.7 nM | 12 nM |
| GGUGUGGCAGGAUAUACAUCGAAGGGUGCAAAGGGCUCGGCACAUGAGGAUCACCCAUGUAGAAGGGCCUACCA | – | – | 14.9 nM | 20.7 nM |
| CCUCGCCCUCUUGCACAUGAGGAUCACCCAUGUUUUACGUACUAGGAUAUAGCUAUGUUCAAUCGUUAGAAGGAGUUCAUGGAU | – | – | 110 nM | 105 nM |
| UAGAUGGGAGGAUAUACGUAGAUGCAGGUUCGUGUGGUUCUACAUGAGGAUCACCCAUGUAGAAGGCCCGUCUU | – | – | 16.6 nM | 27.5 nM |
| UCGGCGCGAGGAUAUACGUUUGCGCGUUUUCGUUUGCGCGUACAUGAGGAUCACCCAUGUAGAAGGCGCGCCGC | – | – | 15.1 nM | 29.9 nM |

| Sequence | apparent Kd [1] | apparent Kd [2] | apparent Kd [3] | apparent Kd [4] |
| --- | --- | --- | --- | --- |
| CCCUCACAUGAGGAUCACCCAUGUCAGGAUAUUCGACGGUAAAUUGGCCGUCUUAAAGGAAGAAGGGACGUAAC | – | – | 12.5 nM | 17.9 nM |
| UCGUGAGGGACAGGAUAUGGACAUGAGGAUCACCCAUGUACAUGGGAAUAUAUACUGAAUUUAUACUAGAAGGGUUACAUAAAU | – | – | 21.6 nM | 16.1 nM |
| GCAAAAGUCCUGAGGGUAGGAGACAGAAGGGCACCGGGAUCACUCCACAUGAGGAUCACCCAUGUGCAGGAUAUGUCGGCUGAA | – | – | 22.3 nM | 327 nM |
| UACCUAUUUAUGGUAUUUCAAUAUGAGGAUAUCAUUUAUUUAUACAUGAGGAUCACCCAUGUUACUGAGAAGGCAUAUUUAAUA | 11.4 nM | 6.01 nM | – | – |
| GUCAGCUCGUCAGGAUAUACGUCACUGCUUCGGCAGUGUGGUAAGAUCACAUGAGGAUCACCCAUGUAGAAGGGACGAGCUGAU | – | – | 12.3 nM | 291 nM |
| UGGUACAUCGGAGGAUAUCAUGUGUAAACAUGAGGAUCACCCAUGUCGUACGAGAGUACGGAGAUUGAGAAGGCCGAUGUACCU | 88.7 nM | 16.5 nM | – | – |
| ACCUGCCGUGGCACGGUAGUACCGGAGGAUAUCCGCGUCGGUCAUGACAUGAGGAUCACCCAUGUGGAGAAGGCUGGUUUGUCC | – | – | 11.9 nM | 24.8 nM |
| UCGUACUUUCGAGGAUAUCGGUGAUAUAUAUUACGAGAAGGCGAUUGUUUGUUUUACGUCUUAGACAUGAGGAUCACCCAUGUA | 40.4 nM | 30.5 nM | – | – |
| ACGUUAAUUCGAGGAUAUCGGUGAUAUAUAUUACGAGAAGGCGAUAAUUGUGAUAAACUUAUAGACAUGAGGAUCACCCAUGUA | 42.1 nM | 38.2 nM | – | – |
| AAAAAGCGAGGAUAUACAUGAGGAUCACCCAUGUGAGAGAAAAAAAGGAGAAAAAAAAGUAGAAGGCGCAAAAA | – | – | 61.6 nM | 72.2 nM |
| ACAUGAGGAUCACCCAUGUCACUUUUACAUGGGUAUAUAAGCGAGGAUAUGCAUAUACCCUGGGUGCAGAAGGCGCUUUUUUAA | – | – | 74.5 nM | 105 nM |
| AGAAAACAUGAGGAUCACCCAUGUAAGGAUAUGCUAAGGGUGGCUUCGGCCACCCAAUGCAGAAGGUACAAAUA | – | – | 49.6 nM | 59.7 nM |
| CAGCGAAAGUAGAAGGCAGUACUGAUACAGUACUGAGGAUAUACAUGAGGAUCACCCAUGUUCUUCAGCUGGAAAUAAAUAAAA | – | – | 8.02 nM | 124 nM |
| CCUAAGGAGGUAGGAUAUAGUGUGGUGGCCGGGCUCCCACGGCGAGCGGCACUAGAAGGAUCGCUACAUGAGGAUCACCCAUGU | 10.2 nM | 9.71 nM | – | – |
| AGUAGAUCAGGAUAUACAUAAAUGAUAAUUAUGUACUUUUUACAUGAGGAUCACCCAUGUAGAAGGGAUCUACA | – | – | 14.8 nM | 22 nM |
| GAUCCGUGGCUUUCGCUUUGUUCACAUGAGGAUCACCCAUGUAGAAGGUAGCGGUUGAAUUUCGCUGAGGAUAUACAUAGGUGC | – | – | 13.4 nM | 24.3 nM |
| UGUUGUAUUACAGGAUAUCUAUUAGCUUUAUUUAGAGAAGGGUAUUCACAUGAGGAUCACCCAUGUAUAUACGAGGAAGUUGUG | 46.1 nM | 50.1 nM | – | – |
| CAAGGCGGUGAAGGAUAUACACGGGCGUUGCCAAACAUGAGGAUCACCCAUGUAGAAGGUCACCCUGAGAAGGCUUUAUGCCAU | – | – | 382 nM | 45.2 nM |
| GCUUCCGCAUGAGGAUAUUGUUAAGGGACGGGACCUCAUGACCCACAUGAGGAUCACCCAUGUGGCGAGAAGGCGUGUAGAGCG | – | – | 10.1 nM | 32.7 nM |
| UUCCUGUCAGGAUAUGACUAGAUGCACGAAAGUGUGUUUAGUUAGAAGGGACAUGAGGAUCACCCAUGUAGUCC | – | – | 23.5 nM | 39 nM |
| UUCCGCGUUGUAAGGAUAUCUAAUUCUUAUGAAAUAGAGAAGGUACAUGAGGAUCACCCAUGUACUUGGGACUA | – | – | 18.7 nM | 22.4 nM |
